Bioassay records: PubChem, several laboratories
Most compounds without a hit are left out; they make up all but 1.4% or so of the library.
CSN inh = blocks human CSN-mediated cullin deneddylation. Purified CSN, SCF-Nedd8-OG deneddylation, fluorescence polarization. inhibition, % at 12.5 µM. 0.38% of 360,000 active;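 active = pattern-corrected inhibition above about 35%, with an unprinted fluorescence ratio check between 0.5 and 1.5, limit read from the data, passing the limit was not always enough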;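 also: 0% = enzyme with substrate and 100% = substrate without enzyme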
Target sequence (Q92905 whole entry, looked up, one chain of several): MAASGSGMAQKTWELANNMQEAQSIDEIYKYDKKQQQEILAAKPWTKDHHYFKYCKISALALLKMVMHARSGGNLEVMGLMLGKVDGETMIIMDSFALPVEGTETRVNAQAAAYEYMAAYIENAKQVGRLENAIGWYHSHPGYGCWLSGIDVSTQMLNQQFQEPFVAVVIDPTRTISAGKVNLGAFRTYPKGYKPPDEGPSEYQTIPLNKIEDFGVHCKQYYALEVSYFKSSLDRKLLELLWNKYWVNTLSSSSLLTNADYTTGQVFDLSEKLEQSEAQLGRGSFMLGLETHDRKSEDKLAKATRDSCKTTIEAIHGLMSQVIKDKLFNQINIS
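Schedule: reaction 90 min, room temperature / Assay system: HEK293T-derived human Csn5 enzyme / Input: Csn5 at 0.24 nM final / Measure: inhibition of Csn5 cleavage, % / Control set: substrate-only high control, full reaction low control / Technique: fluorescence polarization of the substrate / Buffer or medium: Tris/NaCl/DTT buffer, pH 7.5 / Reagent: SCFSkp2-Nedd8OG substrate at 10 nM final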
HNF4A DNA FP = change in binding of human HNF4 alpha to DNA; P41235; HNF4a-FITC DNA binding, fluorescence polarization, 1 h; activity change, % at 10 µM; 0.3% of 360,000 active; in the data active = activity change above about 30%, passing the limit was not always enough
TPT1 inh = C. albicans TPT1 enzyme inhibition; recombinant caTPT1, FP RNA substrate dephosphorylation; inhibition, % at 5 µM; 0.81% of 300,000 active; AID 1962;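 active = inhibition above the mean of all tested compounds plus 3 SD, set per screening campaign, cut at about 24% in these data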;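 also: plate controls were DMSO alone for no effect and ferristatin control at 100 nM for full effect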
IDE act = boosts human insulin-degrading enzyme activity in HEK cells | P14735 | FAbeta-B cleavage, fluorescence polarization; 0% vehicle, 100% cell-free pure enzyme wells | activation, % at 5.96 µM | 0.073% of 340,000 active | AID 493087;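 active = activation above the mean of all tested compounds plus 3 SD, set per screening campaign, cut at about 17% in these data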
IDE inh = inhibitors of human insulin-degrading enzyme in cells; inhibition, % at 5.59 µM; P14735; 0.41% of 320,000 active; AID 434962; HEK cells, FAbetaB cleavage, fluorescence polarization;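 active = percent inhibition above the average of all tested compounds plus 3 SD, set per screening campaign, cut at about 16% in these data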;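 also: IDE supplied by intact live HEK cells; FP after avidin binding of uncleaved biotin substrate so inhibition keeps polarization high; 0% = DMSO wells and 100% = 60 µM reference IDE inhibitor Ii1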
caTPT1 confirm = confirmation of Candida albicans TPT1 inhibitors; 74% of 2,400 active; inhibition, % at 5 µM; AID 2149; shares compounds with TPT1 inh; recombinant caTPT1, fluorescence polarization, RNase T1 coupled;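 active = inhibition above the primary screen limit, the mean inhibition of all tested compounds plus 3 SD, cut at about 25% in these data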
RNase T1 inh = blocks Aspergillus oryzae RNase T1, a TPT1 counter-screen | shares compounds with TPT1 inh | RNase T1 cleavage, fluorescence polarization, 1536-well | inhibition, % at 5 µM | 83% of 2,400 active;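 active = inhibition above the solvent-only control well mean plus 3 SD, limit set per screening run, cut at about 23% in these data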;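 also: plate controls were DMSO wells with enzyme for no effect and wells without RNase T1 for full effect; inhibitors block cleavage so intact labeled substrate keeps polarization high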
Target sequence (P00651 whole entry, looked up): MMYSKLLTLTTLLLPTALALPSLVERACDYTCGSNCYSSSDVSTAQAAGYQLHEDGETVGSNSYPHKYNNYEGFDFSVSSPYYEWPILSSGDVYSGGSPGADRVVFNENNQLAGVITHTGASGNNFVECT
The depositor's hits bear a star; · = no result shown; + = active, no number.

SMILES | CSN inh | HNF4A DNA FP | TPT1 inh | IDE act | IDE inh | caTPT1 confirm | RNase T1 inh
N#C/C(=C\c1ccc(O)c(O)c1)C(=O)Nc1cccc2ncccc12 | -43 | -30 | 24* | -10 | 6 | 18 | 27*
CC(=O)NC(c1ccccc1)c1nc(-c2ccc(F)c(Cl)c2)cs1 (stereo not drawn) | 2 | 2 | · | · | · | · | ·
CO/N=C\Cc1oc(=O)c(NC(=O)c2ccccc2)cc1C(=O)OC | -11 | 2 | 8 | -2 | 3 | · | ·
CCOC(=O)c1c(/N=C/N(C)C)sc(/C=N/Nc2ccccc2)c1-c1ccccc1Cl | 11 | 17 | 35* | -3 | 2 | 40* | 52*
COc1ccc(/C=C2\CCC(C3CCCC3)C2=O)c(OC)c1 (stereo not drawn) | 3 | 1 | 2 | 1 | -3 | · | ·
CCN(CC)C(=O)c1ccc(Oc2ccc([N+](=O)[O-])cc2Cl)cc1 | -1 | 1 | 44* | 7 | 5 | 5 | 7
CN(C)CCCN(C(=O)CCS(=O)(=O)c1ccccc1)c1nc2cc3c(cc2s1)OCO3 | -1 | 3 | 1 | 0 | -1 | · | ·
CCc1ccc(C2C(C#N)=C(N)SC(N)=C2C#N)s1 | 50 | 122 | 91* | -10 | 13 | 80* | 89*
Oc1c(Cl)cc(Cl)c2cccnc12 | 7 | 0 | · | 2 | · | · | ·
COc1ccc(OC)c(CN2C(=O)CSCC2(C)C(=O)Nc2c(C)cccc2C)c1 (stereo not drawn) | 5 | 4 | · | · | · | · | ·
Cc1ccccc1C(=O)Nc1ccnc(-c2ccncc2)n1 | 3 | -4 | -4 | -3 | 7 | · | ·
COc1cc(/C=c2\sc3n(c2=O)CCCN=3)ccc1O | 12 | 4 | 17 | -3 | 7 | · | ·
Cc1ccc(N/C=C/c2onc(C)c2[N+](=O)[O-])cc1 | 6 | 12 | 49* | 5 | -2 | 56* | 68*
CCC(CC)C(C(=O)NCc1ccccc1)N1CCN(CCN2CCOCC2)CC1 (stereo not drawn) | -4 | 0 | · | · | · | · | ·
O=C(Oc1coc(CSc2ncccn2)cc1=O)c1ccccc1[N+](=O)[O-] | 0 | -4 | 46* | 8 | -2 | 6 | 10
C/C(Cl)=C/CSc1nc2c(c(=O)[nH]c(=O)n2C)n1C(C)C | 1 | 0 | 25* | -2 | 5 | 9 | 11
CCOc1ccc(C2CC(c3c(O)c4ccccc4oc3=O)=NN2c2ccccc2)cc1OC (stereo not drawn) | 64 | 64 | 69* | 4 | -4 | 80* | 82*
CC(C)(C)NC(=O)Nc1nnc(SCC(=O)NC2CCCCC2)s1 | 0 | -1 | 1 | 3 | 7 | · | ·
CN(C)c1ccc(/C=C/c2cccc[n+]2[O-])cc1 | -2 | 17 | 8 | · | 2 | · | ·
N#CC1=C(N)SC(N)=C(C#N)C1c1c(Cl)cccc1Cl | 78 | 77 | 47* | -5 | 1 | 22 | 28*
CCCCCCCCN1CC(Cc2cc3ccccc3c3ccccc23)N(c2ccccc2)c2ccccc2C1=O (stereo not drawn) | -2 | -1 | · | · | · | · | ·
CCOc1ccc(CCN2C(=S)N([C@@H](Cc3ccc(O)cc3)CN3CCC[C@@H]3CN3C(=S)NC[C@@H]3CC(C)C)C[C@@H]2Cc2ccc(O)cc2)cc1 | 2 | -3 | · | · | · | · | ·
CCCCNC(=O)c1[nH]c(=O)cnc1-c1ccccc1 | 3 | 4 | · | · | · | · | ·
CC1=Nc2ccccc2/C1=C\c1nc(-c2ccc(C(F)(F)F)cc2)oc1O | -71 | -53 | 156* | -10 | 4 | 152* | 142*
CCOc1cc(/C=C2\C(=O)ON=C2c2ccccc2)cc(Br)c1O | 6 | 5 | 40* | -10 | 4 | 137* | 138*
COCCCn1c(=O)/c(=C\c2cccc(OC)c2OC)s/c1=C(/C#N)C(=O)Nc1ccc(C(=O)O)cc1 | 22 | 14 | 62* | -6 | -3 | 73* | 87*
Cc1ccc(/C=C2/C(=O)ON=C2c2ccccc2)o1 | 17 | -6 | 34* | -7 | 4 | 17 | 25*
N#CC1=C(N)Oc2cc(N)ccc2C1c1ccc(F)cc1F (stereo not drawn) | 58 | 37 | 42* | 3 | 7 | 33* | 44*
CNC(=O)c1c(NC(=O)c2ccc(S(=O)(=O)N3CCCc4ccccc43)cc2)sc2c1CCN(C)C2 | 5 | 32* | 103* | -4 | 1 | 79* | 88*
